Variants at the floor of the assay were thinned out.

To fix the notation:
B1: tRNA (parent)
chain: GUUCCGUUGGCGUAAUGGUAACGCGUCUCCCUCCUAAGGAGAAGACUGCGGGUUCGAGUCCCGUACGGAACG

The variants in this data set derive from B1. In words: yeast fitness relative to wild type (ratio to wild type); higher = fitter; tRNA-Arg(CCU), competitive growth, 37 C, YPD. Put shortly: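 Gene amplicons from the start population and from each of six end populations were read by 100-nucleotide paired-end sequencing. Those end populations came from pooled Saccharomyces cerevisiae strains carrying tRNA-Arg(CCU) gene variants at the native locus, competed in YPD at 37°C for 24 hours. Fitness relative to wild type was worked out from changes in genotype frequencies. Genotypes needed ≥ 100 starting reads, and estimates < 0.5 were set to 0.5.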
GUUCUGUUGGCGUAAUGGUAACGCGUCUUCCUCCUAACGAGAAGACUGCGGGUUCGAGUCCCGUACGGAACG: the yeast fitness was ≤ 0.5.

With GUUCUGUUGGCGUAAUGGUAACGCGUCUCCGUCCUAAGGAGAAGACUGCGGGUUCGAGCCCCGUACGGAACG, the yeast fitness was 0.913.

Turning to GUUCUGUUGGCGUAAUGGUAACGCGUGUCCGUCCUAAGGAGAAGACUGCCGGUUCGACUCCCGUACGGAACG, the yeast fitness stood at 0.743.

GUUCUGUUGGCGUAAUGGUAACGCGUCUGACUCCUAAGGAGAAGACUGCGGGUUCGAGUCCCAGACGGCACG: the yeast fitness is 0.572.

With GUUCUGUUGGCGUAAUGGUAAUGCGUCUCCCUCCAAUGGAGAAGACUGCGGGUUCGAGUCCCGUACAGAACG, the yeast fitness was ≤ 0.5.

In the case of GUUCUGUUGGCGUAAUGGUAACGGGUCUCCCUCCUAAGGAGAAGACUGCGGGAUCGAGUCCCAUACGGAACG, the yeast fitness was ≤ 0.5.

On to GUUCUGUUGGCGUAAUGGUAACGCGUCUACCCCCUAAGGAGAAGACUGCGGGUUCGAGUACCGUACGGAACG, for which the yeast fitness was found to be 0.596.

As to GUUCUGUUGGCGUAAUGGUAACGCGUCUCUCUCCUAAGGAGCAGACUGCGGGUUCGAGUGCCGUACGGAACG, the yeast fitness is ≤ 0.5.

GUUCUGUUGGCGUAAUGGUAAUGCGUCUCCCUCUUAAGGAAAAGGCUGCGGGUUCGAGUCCCGUACGGAACG: the yeast fitness was ≤ 0.5.

Regarding GUUCUGUUGGCGUAAUGGUAACGUGUCUCCCUCCUAAGGAGAAGACUGCGGGUUUGAGUCCCGUACGGAACG, the yeast fitness was found to be 0.711.

For the variant GUUCUGUUGGCGUAAUGGUAACGCGUCUCCGUCCUAAGGAAAAGACUGCGGCUUCGAGUUCGGUAGGGAACG, the yeast fitness was ≤ 0.5.

In the case of GUUCUGUUGGCGUAAUGGUAACGAGUCUCCCUCCUAAGGAGAAGACUGCGGGUUAGAGUCCCGUGCGGAACG, the yeast fitness is ≤ 0.5.

With GUUCUGUUGGCGUAAUGGUAAUGCGACUCCCUCCUAAGGAGAAGACUGCGGGUUGGAGUCCCGUACGGAACG, the yeast fitness is ≤ 0.5.

Turning to GUUCUGUUGGCGUAAUGGUAACGCGUCUCCUUCUUAAGGAGAAGACUGCGGGUUCGAGUCCCGUACGGAACG, the yeast fitness was ≤ 0.5.

For the variant GUUCUGUUGGCGUAAUGGUAACGCGUCUUCCUCGUAAGGAGAAGACUGCGGGUUCGAGUCCCGUACGGAACG, the yeast fitness was ≤ 0.5.

As to GUUCUGUUGGCGUAAUGGUAACGUGUCUCCCACCUAAGGAGAAGACUGCGGGUUGGAGUCCCGUACGGUACG, the yeast fitness is ≤ 0.5.

As to GUUCUGUUGGCGUAAUGGUAACGUGUCUCCCUCCUAACGAGAACACUGCGGGUUCGAGUCCCGUACGGAACG, the yeast fitness was ≤ 0.5.

GUUCUGUUGGCGUAAUGGUAAUGCGUCUCCCUUCUAAGGAGAAGACUGCGGGUUCGAGUCCCGUACGGACCG: the yeast fitness was ≤ 0.5.

Take GUUCUGUUGGCGUAAUGGUAACGCGUCUCCGUCCUAAGGAGAAGACUGCGGGUUCGUGUCCCGUACGGAACG: the yeast fitness was ≤ 0.5.

GUUCUGUUGGCGUAAUGGUAACGCGUCUGGCUCCUAAGGAGAAGACUGCGGGUUCGAGUCCCGUACGGAACG: the yeast fitness is ≤ 0.5.

With GUUCUGUUGGCGUAAUGGUAACGCGUGUCCCUCCUAAAGAGAAGACUGCGGGUUCGAGUCCCGUACGGAACG, the yeast fitness worked out at 0.515.

With GUUCUGUUGGCGUAAUGGUAACGCGUCUCUCUCCUAAGGAGAAGACUGCGGGUUCGAGUCCCGUACGGAACG, the yeast fitness was found to be 0.942.

GUUCUGUUGGCGUAAUGGUAACGCGUCUCGCUCCUAAGGAGAAGACUGCGGGUUCGAGUCCCGUACGGAACG: the yeast fitness was 0.676.

GUUCUGUUGGCGUAAUGGUAAUGCGUUUCCCUCCUAAGGAGGAGACUGCGGGUUAGAGUACCGUACGGAACG: the yeast fitness was ≤ 0.5.

Take GUUCUGUUGGCGUAAUGGUAAUGCGUCUCCCUCCUACGGAGAAGACUGCGGGUUAGAGUCCCGUACGGAACG: the yeast fitness came out at 0.538.

With GUUCUGUUGGCGUAAUGGUAACGAGUCUCCCUCCUAAGGAGAAGACUGCGGGUUCGAGUCCCGUACGGAACG, the yeast fitness was 0.597.

Take GUUCUGUUGGCGUAAUGGUAAUGCGUCUCCUUCCUAAGGAGAAGACUGAGGGUUCGAGCCCCGUACGGUACG: the yeast fitness is ≤ 0.5.

For the variant GUUCUGUUGGCGUAAUGGUAACGCGUUUCCCUCCUAAGGAAAAGACUGCGGGUUCGAGUCCCGUACGGAACG, the yeast fitness worked out at 0.573.

As to GUUCUGUUGGCGUAAUGGUAAUGCGUCUCGCUCCUAAGGAGAAGACUGCGGGUUCGUGUCCCGUAUGGAUCG, the yeast fitness was ≤ 0.5.

With GUUCUGUUGGCGUAAUGGUAACGCGUCUCACUGCUAAGGAGCAGACUGCGGGUUCGAGUCCAGUACGGAACG, the yeast fitness was ≤ 0.5.

As for GUUCUGUUGGCGUAAUGGUAACGCGUUUCCCUCCUAAGGAGAAGACUGCGGGUUCGAGUCCCGUACGGAACG, the yeast fitness was found to be 1.09.

For the variant GUUCUGUUGGCGUAAUGGUAACGCGUCUCGCUCCUAAGGAGAAGACUGCGGGUUCGAGUCCCGUACGGCGCG, the yeast fitness was ≤ 0.5.

In the case of GUUCUGUUGGCGUAAUGGUAACGCGUGACGUUCCUAAGGAGAAGACUGCGGGUUCGAGUCCCGUACAGAACG, the yeast fitness is ≤ 0.5.

In the case of GUUCUGUUGGCGUAAUGGUAACGCGUUUCCCUCCGGAGGAGAAGACUGCGGGUUCGACUCCCGUAUGGAACG, the yeast fitness is ≤ 0.5.

On to GUUCUGUUGGCGUAAUGGUAACGCGUCUGCGUCCUUCGGAGAAGACUGCGGGUUCGCGUCCCGUACGCAACG, for which the yeast fitness was ≤ 0.5.

With GUUCUGUUGGCGUAAUGGUAACGUGUCUCCCUCCUAAGGCGAAGUCUGCGGGUUCGAGUCCCGUACGGAACG, the yeast fitness was ≤ 0.5.

Turning to GUUCUGUUGGCGUAAUGGUAACGCGUCUCACUCCUAAGGAGUAGACUGCGGGUUCGAGUCCCGUACGGCACG, the yeast fitness is ≤ 0.5.

Consider GUUCUGUUGGCGUAAUGGUAACGUGUCUCCCUCCUGAGGAGAAGAACGCGGGUUAGAGUCCCGUACGGAACG, for which the yeast fitness was ≤ 0.5.

For GUUCUGUUGGCGUAAUGGUAACGUGUCUCCCUCCUAAGGAGAAGACUGCGGGUUCGAGUCCCGUACGGCACG, the yeast fitness came out at 0.777.

On to GUUCUGUUGGCGUAAUGGUAACGCGUAUCCCUCCUAAGGAGUAGACUGCGGGUUCGAGUCCCGUACGGAACG, for which the yeast fitness is 0.642.

For GUUCUGUUGGCGUAAUGGUAACGCGUCUUCCUCCUGAGGAGAAGACUGCGGGUUCGAGACCCGUACGGAACG, the yeast fitness was ≤ 0.5.

As for GUUCUGUUGGCGUAAUGGUAACGCGUCUUCCUCCUAAGGAGAGGACUGCGGGUUCGAGUCCCGUACGGAACG, the yeast fitness came out at 0.632.

Regarding GUUCUGUUGGCGUAAUGGUAAUGCGUCUCCCUCCUAAGGACAAGACUGGGGGUUCGAGGCCCAUAUGGAACG, the yeast fitness is ≤ 0.5.

On to GUUCUGUUGGCGUAAUGGUAAUGCGUCUCCCUCCUACGGAGAAGACUUCGGGUUAGAGUCCCGUACGGAACG, for which the yeast fitness is ≤ 0.5.

Consider GUUCUGUUGGCGUAAUGGUAACGCGUGUCCCUCCUAAGGAGAAGACUGCGGGUUCGAGUCCCGUACGCAACG, for which the yeast fitness is 0.577.

Turning to GUUCUGUUGGCGUAAUGGUAACGCGUCUACCUCCUAAGGAGAAGACUGCGGGUUCGAGUCCCGUACGGCACG, the yeast fitness is ≤ 0.5.

As for GUUCUGUUGGCGUAAUGGUAACGCGUCUCCGUGUUAAGGAGAAGACUGUGGGUUCGAGUCCCGUACGAAACG, the yeast fitness is 0.543.

GUUCUGUUGGCGUAAUGGUAACGCGUCUACCUCCUAAGGAGGAGACUGCGGGUUCGAGUCGCGUACGGAACG: the yeast fitness is ≤ 0.5.

As to GUUCUGUUGGCGUAAUGGUAACGCGUGUCCCUCCUAAGGAGAAGACUGCGGGUUCGAGUACCGUACGGAACG, the yeast fitness was ≤ 0.5.

With GUUCUGUUGGCGUAAUGGUAACGCGUCUCUCUCCUACGGAGAAGACUGCGGGUACGAGUCCCGUACGGAACG, the yeast fitness was ≤ 0.5.

For GUUCUGUUGGCGUAAUGGUAACGCGUCUUCCUCCUAAGGAGAAAACUGCGGGUUCGAGUCCCGUACGGAACG, the yeast fitness worked out at 0.868.

In the case of GUUCUGUUGGCGUAAUGGUAACGCGUGUCCCUCCUAAGGAGAAGACCGCGGGUUCGAGUCCCGUACGGAUCG, the yeast fitness is ≤ 0.5.

In the case of GUUCUGUUGGCGUAAUGGUAACGCGUCUCCAUCCUAAGGGGAAGACUGCGGGUUCGAGUCUCGUUCGGAACG, the yeast fitness was ≤ 0.5.

With GUUCUGUUGGCGUAAUGGUAAUGCGUCUCCCUCCUAAGGAGAAGACUCCGGGUUCGAGUCCCGUAUGGAACG, the yeast fitness is ≤ 0.5.

Turning to GUUCUGUUGGCGUAAUGGUAAUGCGUCUCCCUCCUAAGGAGAAGACUGCGGGUUCGUGUCCCGUACGGAACG, the yeast fitness was 0.574.

Take GUUCUGUUGGCGUAAUGGUAACGCGUGUCCCUCGUAAGGAGAAGACUGCGGGUUCGAGUCCCGUACGGAACG: the yeast fitness was ≤ 0.5.

With GUUCUGUUGGCGUAAUGGUAACGCGUCUCCUUCCUACGGAGAUGACUGCCGGUUCGGGUCCCGUACGGAACG, the yeast fitness was ≤ 0.5.

GUUCUGUUGGCGUAAUGGUAACGCGUCUUCCUCCUAAGGAGAAGACUGCCGGUUCGAGACCCGUACGGAACG: the yeast fitness is ≤ 0.5.

With GUUCUGUUGGCGUAAUGGUAACGCGUAUCCCUCCUAAGGAGUAGACUGGGGGUUCGAGUACCGUACGGAACG, the yeast fitness came to 0.817.

With GUUCUGUUGGCGUAAUGGUAACGGGUCUCCCUCCUAAGGCGAAGUCUGCGGGUUCGAGUCCCGUACGGAACG, the yeast fitness is ≤ 0.5.

With GUUCUGUUGGCGUAAUGGUAACGCGUCUCCAUCCUAAGGAGAAGACUGCGGGUUCAAGUCCCGUACGGAACG, the yeast fitness turned out to be 0.562.

Consider GUUCUGUUGGCGUAAUGGUAACGCGUGUCCCUCCUAAAGAGAAGACUGCGGGUUCGAGUCCCGUACGGCACG, for which the yeast fitness is ≤ 0.5.

Turning to GUUCUGUUGGCGUAAUGGUAACGAGUCUCCCUCCUAAGGAGAAGACAGCGGGUUCGAGUCCCGUACGGAACG, the yeast fitness was 0.656.

For GUUCUGUUGGCGUAAUGGUAACGCGUUUCCCUCCUGAGGAGAAGACUGCGGGUUCGAGUCCCGUACGGAACG, the yeast fitness came to 0.75.

In the case of GUUCUGUUGGCGUAAUGGUAACGCGUGUCCCUCCUAAGGCGAAGACUGCGGGUUCGAGUCCCGUACGGAACG, the yeast fitness was ≤ 0.5.

Turning to GUUCUGUUGGCGUAAUGGUAACGCGUCUCACUGCUAAGGAGCAGACUGCGGGUUCGAGUACCGUAAGGCACG, the yeast fitness is ≤ 0.5.

Consider GUUCUGUUGGCGUAAUGGUAACGCGUCUCCGUCCUAAGGGGAAGGGUACGGGUUCGAGUCCUAUACGGAACG, for which the yeast fitness was ≤ 0.5.

Turning to GUUCUGUUGGCGUAAUGGUAACGCGUCUCCGUCCUAAGGAGAAGACCCCGGGUUCGAGUCCCGUACGGAACG, the yeast fitness is ≤ 0.5.

As for GUUCUGUUGGCGUAAUGGUAACGUGUCUCCCUCCUAAGGACAAGACUGCGGGUUCGAGUCCCGUACGGAACG, the yeast fitness is ≤ 0.5.

Take GUUCUGUUGGCGUAAUGGUAACGUGUCUCCCUCCUAAGGAGAAGACUGCGGGUUCCAGUCCCGUACGGAACG: the yeast fitness came to 0.53.

In the case of GUUCUGUUGGCGUAAUGGUAACGUGUCUCCCUCCUGAGGAGAAGAAUGCGGGUUCGAGUCCCGUACGGAACG, the yeast fitness is 0.92.

As to GUUCUGUUGGCGUAAUGGUAAUGCGUCUCCCUUCUAAGGAGAAGACUGCGGGUUCGAGUCCCGUACGCUACG, the yeast fitness is ≤ 0.5.

For the variant GUUCUGUUGGCGUAAUGGUAACGAGUCUCCCUCCUAAGGAGAAGACUGCGGGUUCGAGUCCCGUACCGAACG, the yeast fitness was 0.547.

GUUCUGUUGGCGUAAUGGUAACGCGUCUCGCUCCUAAGGAGAAGACUGCGGGUUCGCGUCCCGUACGGAACG: the yeast fitness came out at 0.715.

With GUUCUGUUGGCGUAAUGGUAACGCGUGUCCCUCCGAAGGAGAAAACUGCGGGUUCGAGUCCCGUACGGAACG, the yeast fitness was ≤ 0.5.

These data come from the RNAGym collection of RNA variant scans (doi:10.1126/science.aae0568).
